# Columns and labels:
# [1] = Single ascending dose part; assay type: in vivo, human
# Method in brief: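 Healthy men in an interlocking two-cohort, four-period crossover. Each period was randomized 3:1 (6 active, 2 placebo); each participant received three ascending single oral doses and one placebo, each after a moderate-fat meal (~600 calories, ~30% fat). Two sentinel participants per period were dosed first, with a 24-h safety review before the rest. Monitoring covered AEs, vitals, ECGs, labs, physical exams, and GI/hepatobiliary abnormalities. AEs were MedDRA-coded and summarized descriptively.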
# [2] = Single ascending dose part; assay type: in vivo, human; conditions: for AUC / Cmax / Tmax / half-life: human, plasma, oral
# Method in brief: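 Healthy men received a single oral dose of test compound after a moderate-fat meal (~600 calories, ~30% from fat). Plasma was taken from ~2 mL whole blood and assayed by HPLC-MS/MS. Cmax, tmax, AUC0-∞, AUC0-24 and terminal half-life came from standard noncompartmental analysis. Dose proportionality was assessed with a power model and ANOVA.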
# [3] = Lowest observed adverse effect level in dogs; assay type: in vivo
# [4] = Part 1, across all drug doses in the 20 participants
compound,measurement,setting,value
C=C(C)[C@@H]1CC[C@]2(NCCN3CCS(=O)(=O)CC3)CC[C@]3(C)[C@H](CC[C@@H]4[C@@]5(C)CC=C(C6=CC[C@@](CF)(C(=O)O)CC6)C(C)(C)[C@@H]5CC[C@]43C)[C@@H]12 [GSK3640254],"most common AEs: contact dermatitis, number of events",[1]; [4],five
same,"most common AEs: diarrhea, number of events",[1]; [4],four
same,"most common AEs: dizziness, number of events",[1]; [4],four
same,"most common AEs: headache, number of events",[1]; [4],eight
same,"most common AEs: nasopharyngitis, number of events",[1]; [4],three
same,participants reporting GI AEs,"[1]; Part 1, eleven GI AEs in six participants",30%
same,"adverse drug reactions, number",[1]; across both parts of the study (total includes placebo periods per Table 3),12
same,trends in laboratory values or vital sign parameters,[1]; across doses in either part of the study,no clinically significant trends in laboratory values or vital sign parameters
same,deaths or serious AEs,[1]; single and multiple ascending doses,no deaths or serious AEs were reported
same,Adverse event: Any event,[1]; single dose 1 mg (N = 6),3 (50) n (%)
same,Adverse event: Contact dermatitis,[1]; single dose 1 mg (N = 6),1 (17) n (%)
same,Adverse event: Cough,[1]; single dose 1 mg (N = 6),0 n (%)
same,Adverse event: Diarrhea,[1]; single dose 1 mg (N = 6),0 n (%)
same,Adverse event: Dizziness,[1]; single dose 1 mg (N = 6),1 (17) n (%)
same,Adverse event: Gastrointestinal disorders,[1]; single dose 1 mg (N = 6),1 (17) n (%)
same,Adverse event: Headache,[1]; single dose 1 mg (N = 6),1 (17) n (%)
same,Adverse event: Increased transaminases,[1]; single dose 1 mg (N = 6),0 n (%)
same,Adverse event: Nasal obstruction,[1]; single dose 1 mg (N = 6),0 n (%)
same,Adverse event: Nasopharyngitis,[1]; single dose 1 mg (N = 6),0 n (%)
same,Adverse event: Nightmare,[1]; single dose 1 mg (N = 6),0 n (%)
same,Adverse event: Viral infection,[1]; single dose 1 mg (N = 6),0 n (%)
same,Adverse event: Vomiting,[1]; single dose 1 mg (N = 6),0 n (%)
same,Adverse event: Any event,[1]; single dose 3 mg (N = 6),2 (33) n (%)
same,Adverse event: Contact dermatitis,[1]; single dose 3 mg (N = 6),1 (17) n (%)
same,Adverse event: Cough,[1]; single dose 3 mg (N = 6),0 n (%)
same,Adverse event: Diarrhea,[1]; single dose 3 mg (N = 6),0 n (%)
same,Adverse event: Dizziness,[1]; single dose 3 mg (N = 6),1 (17) n (%)
same,Adverse event: Gastrointestinal disorders,[1]; single dose 3 mg (N = 6),0 n (%)
same,Adverse event: Headache,[1]; single dose 3 mg (N = 6),0 n (%)
same,Adverse event: Increased transaminases,[1]; single dose 3 mg (N = 6),0 n (%)
same,Adverse event: Nasal obstruction,[1]; single dose 3 mg (N = 6),0 n (%)
same,Adverse event: Nasopharyngitis,[1]; single dose 3 mg (N = 6),0 n (%)
same,Adverse event: Nightmare,[1]; single dose 3 mg (N = 6),1 (17) n (%)
same,Adverse event: Viral infection,[1]; single dose 3 mg (N = 6),0 n (%)
same,Adverse event: Vomiting,[1]; single dose 3 mg (N = 6),0 n (%)
same,Adverse event: Any event,[1]; single dose 10 mg (N = 6),4 (67) n (%)
same,Adverse event: Contact dermatitis,[1]; single dose 10 mg (N = 6),1 (17) n (%)
same,Adverse event: Cough,[1]; single dose 10 mg (N = 6),1 (17) n (%)
same,Adverse event: Diarrhea,[1]; single dose 10 mg (N = 6),1 (17) n (%)
same,Adverse event: Dizziness,[1]; single dose 10 mg (N = 6),1 (17) n (%)
same,Adverse event: Gastrointestinal disorders,[1]; single dose 10 mg (N = 6),1 (17) n (%)
same,Adverse event: Headache,[1]; single dose 10 mg (N = 6),1 (17) n (%)
same,Adverse event: Increased transaminases,[1]; single dose 10 mg (N = 6),0 n (%)
same,Adverse event: Nasal obstruction,[1]; single dose 10 mg (N = 6),1 (17) n (%)
same,Adverse event: Nasopharyngitis,[1]; single dose 10 mg (N = 6),1 (17) n (%)
same,Adverse event: Nightmare,[1]; single dose 10 mg (N = 6),0 n (%)
same,Adverse event: Viral infection,[1]; single dose 10 mg (N = 6),1 (17) n (%)
same,Adverse event: Vomiting,[1]; single dose 10 mg (N = 6),0 n (%)
same,Adverse event: Any event,[1]; single dose 30 mg (N = 6),3 (50) n (%)
same,Adverse event: Contact dermatitis,[1]; single dose 30 mg (N = 6),0 n (%)
same,Adverse event: Cough,[1]; single dose 30 mg (N = 6),0 n (%)
same,Adverse event: Diarrhea,[1]; single dose 30 mg (N = 6),1 (17) n (%)
same,Adverse event: Dizziness,[1]; single dose 30 mg (N = 6),0 n (%)
same,Adverse event: Gastrointestinal disorders,[1]; single dose 30 mg (N = 6),1 (17) n (%)
same,Adverse event: Headache,[1]; single dose 30 mg (N = 6),1 (17) n (%)
same,Adverse event: Increased transaminases,[1]; single dose 30 mg (N = 6),0 n (%)
same,Adverse event: Nasal obstruction,[1]; single dose 30 mg (N = 6),0 n (%)
same,Adverse event: Nasopharyngitis,[1]; single dose 30 mg (N = 6),0 n (%)
same,Adverse event: Nightmare,[1]; single dose 30 mg (N = 6),0 n (%)
same,Adverse event: Viral infection,[1]; single dose 30 mg (N = 6),0 n (%)
same,Adverse event: Vomiting,[1]; single dose 30 mg (N = 6),0 n (%)
same,Adverse event: Any event,[1]; single dose 100 mg (N = 6),3 (50) n (%)
same,Adverse event: Contact dermatitis,[1]; single dose 100 mg (N = 6),0 n (%)
same,Adverse event: Cough,[1]; single dose 100 mg (N = 6),1 (17) n (%)
same,Adverse event: Diarrhea,[1]; single dose 100 mg (N = 6),2 (33) n (%)
same,Adverse event: Dizziness,[1]; single dose 100 mg (N = 6),0 n (%)
same,Adverse event: Gastrointestinal disorders,[1]; single dose 100 mg (N = 6),2 (33) n (%)
same,Adverse event: Headache,[1]; single dose 100 mg (N = 6),2 (33) n (%)
same,Adverse event: Increased transaminases,[1]; single dose 100 mg (N = 6),0 n (%)
same,Adverse event: Nasal obstruction,[1]; single dose 100 mg (N = 6),0 n (%)
same,Adverse event: Nasopharyngitis,[1]; single dose 100 mg (N = 6),1 (17) n (%)
same,Adverse event: Nightmare,[1]; single dose 100 mg (N = 6),0 n (%)
same,Adverse event: Viral infection,[1]; single dose 100 mg (N = 6),1 (17) n (%)
same,Adverse event: Vomiting,[1]; single dose 100 mg (N = 6),2 (33) n (%)
same,Adverse event: Any event,[1]; single dose 200 mg (N = 6),4 (67) n (%)
same,Adverse event: Contact dermatitis,[1]; single dose 200 mg (N = 6),1 (17) n (%)
same,Adverse event: Cough,[1]; single dose 200 mg (N = 6),0 n (%)
same,Adverse event: Diarrhea,[1]; single dose 200 mg (N = 6),0 n (%)
same,Adverse event: Dizziness,[1]; single dose 200 mg (N = 6),0 n (%)
same,Adverse event: Gastrointestinal disorders,[1]; single dose 200 mg (N = 6),0 n (%)
same,Adverse event: Headache,[1]; single dose 200 mg (N = 6),1 (17) n (%)
same,Adverse event: Increased transaminases,[1]; single dose 200 mg (N = 6),1 (17) n (%)
same,Adverse event: Nasal obstruction,[1]; single dose 200 mg (N = 6),0 n (%)
same,Adverse event: Nasopharyngitis,[1]; single dose 200 mg (N = 6),0 n (%)
same,Adverse event: Nightmare,[1]; single dose 200 mg (N = 6),0 n (%)
same,Adverse event: Viral infection,[1]; single dose 200 mg (N = 6),0 n (%)
same,Adverse event: Vomiting,[1]; single dose 200 mg (N = 6),0 n (%)
same,Adverse event: Any event,[1]; single dose 400 mg (N = 6),4 (67) n (%)
same,Adverse event: Contact dermatitis,[1]; single dose 400 mg (N = 6),1 (17) n (%)
same,Adverse event: Cough,[1]; single dose 400 mg (N = 6),0 n (%)
same,Adverse event: Diarrhea,[1]; single dose 400 mg (N = 6),0 n (%)
same,Adverse event: Dizziness,[1]; single dose 400 mg (N = 6),0 n (%)
same,Adverse event: Gastrointestinal disorders,[1]; single dose 400 mg (N = 6),1 (17) n (%)
same,Adverse event: Headache,[1]; single dose 400 mg (N = 6),2 (33) n (%)
same,Adverse event: Increased transaminases,[1]; single dose 400 mg (N = 6),0 n (%)
same,Adverse event: Nasal obstruction,[1]; single dose 400 mg (N = 6),0 n (%)
same,Adverse event: Nasopharyngitis,[1]; single dose 400 mg (N = 6),1 (17) n (%)
same,Adverse event: Nightmare,[1]; single dose 400 mg (N = 6),0 n (%)
same,Adverse event: Viral infection,[1]; single dose 400 mg (N = 6),0 n (%)
same,Adverse event: Vomiting,[1]; single dose 400 mg (N = 6),0 n (%)
same,Adverse event: Any event,[1]; single dose 700 mg (N = 6),1 (17) n (%)
same,Adverse event: Contact dermatitis,[1]; single dose 700 mg (N = 6),0 n (%)
same,Adverse event: Cough,[1]; single dose 700 mg (N = 6),0 n (%)
same,Adverse event: Diarrhea,[1]; single dose 700 mg (N = 6),0 n (%)
same,Adverse event: Dizziness,[1]; single dose 700 mg (N = 6),1 (17) n (%)
same,Adverse event: Gastrointestinal disorders,[1]; single dose 700 mg (N = 6),0 n (%)
same,Adverse event: Headache,[1]; single dose 700 mg (N = 6),0 n (%)
same,Adverse event: Increased transaminases,[1]; single dose 700 mg (N = 6),0 n (%)
same,Adverse event: Nasal obstruction,[1]; single dose 700 mg (N = 6),0 n (%)
same,Adverse event: Nasopharyngitis,[1]; single dose 700 mg (N = 6),0 n (%)
same,Adverse event: Nightmare,[1]; single dose 700 mg (N = 6),0 n (%)
same,Adverse event: Viral infection,[1]; single dose 700 mg (N = 6),0 n (%)
same,Adverse event: Vomiting,[1]; single dose 700 mg (N = 6),0 n (%)
same,dose‐proportionality of Cmax and AUC,[2]; 1‐ to 700‐mg single dose range,approximately dose‐proportional increase in exposure
same,AUC,[2]; 1 mg,57 ng·h/mL
same,Cmax,[2]; 1 mg,5 ng/mL
same,Tmax,"[2]; 1 mg, tmax, median (range), single dose 1 mg, N = 6",3.5 h
same,AUC,[2]; 3 mg,329 ng·h/mL
same,Cmax,[2]; 3 mg,14 ng/mL
same,half-life,"[2]; 3 mg, t1/2, geometric mean (%CVb), single dose 3 mg, N = 6",20.5 h
same,Tmax,"[2]; 3 mg, tmax, median (range), single dose 3 mg, N = 6",4.5 h
same,AUC,[2]; 10 mg,1230 ng·h/mL
same,Cmax,[2]; 10 mg,47 ng/mL
same,Tmax,"[2]; 10 mg, tmax, median (range), single dose 10 mg, N = 6",3.5 h
same,AUC,[2]; 30 mg,2990 ng·h/mL
same,Cmax,[2]; 30 mg,130 ng/mL
same,Tmax,"[2]; 30 mg, tmax, median (range), single dose 30 mg, N = 6",4 h
same,AUC,[2]; 100 mg,8540 ng·h/mL
same,Cmax,[2]; 100 mg,372 ng/mL
same,Tmax,"[2]; 100 mg, tmax, median (range), single dose 100 mg, N = 6",3.8 h
same,AUC,[2]; 200 mg,15000 ng·h/mL
same,Cmax,[2]; 200 mg,579 ng/mL
same,Tmax,"[2]; 200 mg, tmax, median (range), single dose 200 mg, N = 6",3 h
same,AUC,[2]; 400 mg,43000 ng·h/mL
same,Cmax,[2]; 400 mg,1880 ng/mL
same,Tmax,"[2]; 400 mg, tmax, median (range), single dose 400 mg, N = 6",3.3 h
same,AUC,[2]; 700 mg,39700 ng·h/mL
same,Cmax,[2]; 700 mg,1720 ng/mL
same,Tmax,"[2]; 700 mg, tmax, median (range), single dose 700 mg, N = 6",3.3 h
same,half-life,"[2]; estimated half‐life, single‐ and multiple‐dose administration after a moderate‐calorie and ‐fat breakfast",21.2 to 28.4 h
same,half-life,"[2]; half‐life, abstract summary of the FTIH study",~24 h
same,half-life,"[2]; mean half‐life, 10‐ to 700‐mg single doses",~24 h
same,Tmax,"[2]; median tmax, after administration, range across doses",3 to 4.5 h
same,change in exposure from 400 to 700 mg,[2]; single dose,no increase in exposure from 400 to 700 mg
same,time detectable in plasma,[2]; single dose 1 and 3 mg,up to 48 hours
same,time detectable in plasma,[2]; single dose 10‐700 mg,up to 96 hours
same,maximum recommended starting dose [MRSD] based on lowest observed adverse effect level in dogs,[3]; calculated from dog level of 1 mg/kg,approximately 3.2 mg
same,lowest observed adverse effect level,"[3]; dogs, absence of a NOAEL in dogs",1 mg/kg

# From publication PMC7670640 (Pharmacology Research & Perspectives, 2020)
